Laboratory results from ChEMBL document CHEMBL5376013, “Design, synthesis and biological evaluation of novel morpholinopyrimidine-5-carbonitrile derivatives as dual PI3K/mTOR inhibitors” (RSC Med Chem, 2024).

Assays:
DU-145 = assay: Antitumor activity against human DU-145 cells assessed as growth inhibition at 10 uM relative to control; assay type: functional; conditions: read-out: GI
Method in brief: (§1)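 After drug addition, plates were incubated 48 h at 37 °C under 5% CO2. Adherent cells were fixed with cold TCA (10% final, 60 min, 4 °C) and suspension cells with 16% final TCA. Staining used 0.4% SRB in 1% acetic acid, solubilized in 10 mM trizma, read at A515. Percent growth was calculated from time-zero, control and treated absorbances.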

MCF7 = assay: Antitumor activity against human MCF7 cells assessed as growth inhibition at 10 uM relative to control; assay type: functional; conditions: read-out: GI; method in brief: as §1
MOLT-4 = assay: Antitumor activity against human MOLT-4 cells assessed as growth inhibition at 10 uM relative to control; assay type: functional; conditions: read-out: GI; method in brief: as §1
MDA-MB-468 = assay: Antitumor activity against human MDA-MB-468 cells assessed as growth inhibition at 10 uM relative to control; assay type: functional; conditions: read-out: GI; method in brief: as §1
LOX IMVI = assay: Antitumor activity against human LOX IMVI cells assessed as growth inhibition at 10 uM relative to control; assay type: functional; conditions: read-out: GI; method in brief: as §1
A549 = assay: Antitumor activity against human A549 cells assessed as growth inhibition at 10 uM relative to control; assay type: functional; conditions: read-out: GI; method in brief: as §1
ACHN = assay: Antitumor activity against human ACHN cells assessed as growth inhibition at 10 uM relative to control; assay type: functional; conditions: read-out: GI; method in brief: as §1
PC-3 = assay: Antitumor activity against human PC-3 cells assessed as growth inhibition at 10 uM relative to control; assay type: functional; conditions: read-out: GI; method in brief: as §1
OVCAR-8 = assay: Antitumor activity against human OVCAR-8 cells assessed as growth inhibition at 10 uM relative to control; assay type: functional; conditions: read-out: GI; method in brief: as §1
CCRF-CEM = assay: Antitumor activity against human CCRF-CEM cells assessed as growth inhibition at 10 uM relative to control; assay type: functional; conditions: read-out: GI; method in brief: as §1
K562 = assay: Antitumor activity against human K562 cells assessed as growth inhibition at 10 uM relative to control; assay type: functional; conditions: read-out: GI; method in brief: as §1
HCT-15 = assay: Antitumor activity against human HCT-15 cells assessed as growth inhibition at 10 uM relative to control; assay type: functional; conditions: read-out: GI; method in brief: as §1
BT-549 = assay: Antitumor activity against human BT-549 cells assessed as growth inhibition at 10 uM relative to control; assay type: functional; conditions: read-out: GI; method in brief: as §1
OVCAR-3 = assay: Antitumor activity against human OVCAR-3 cells assessed as growth inhibition at 10 uM relative to control; assay type: functional; conditions: read-out: GI; method in brief: as §1
SR = assay: cells; conditions: Homo sapiens

Compound | inhibition of growth at 10 µM (DU-145) | inhibition of growth at 10 µM (MCF7) | inhibition of growth at 10 µM (MOLT-4) | inhibition of growth at 10 µM (MDA-MB-468) | inhibition of growth at 10 µM (LOX IMVI) | inhibition of growth at 10 µM (A549) | inhibition of growth at 10 µM (ACHN) | inhibition of growth at 10 µM (PC-3) | inhibition of growth at 10 µM (OVCAR-8) | inhibition of growth at 10 µM (CCRF-CEM) | inhibition of growth at 10 µM (K562) | inhibition of growth at 10 µM (HCT-15) | inhibition of growth at 10 µM (BT-549) | inhibition of growth at 10 µM (OVCAR-3) | IC50 (SR)
CSc1nc(-c2ccc(Cl)cc2)c(C#N)c(N2CCOCC2)n1 | < 1% | 1% | < 1% | < 1% | < 1% | 10.8% | < 1% | < 1% | < 1% | < 1% | 19.9% | < 1% | 21.8% | < 1% | 
CSc1nc(Cl)c(C#N)c(-c2ccc(Cl)cc2)n1 | < 1% | 1% | 27.6% | < 1% | < 1% | < 1% | < 1% | < 1% | < 1% | 26.1% | 44.5% | < 1% | 11.2% | < 1% | 
N#Cc1c(-c2ccc(Cl)cc2)nc(N2NC(=O)CC2=N)nc1N1CCOCC1 | < 1% | 1% | < 1% | < 1% | < 1% | < 1% | < 1% | < 1% | < 1% | < 1% | < 1% | < 1% | < 1% | < 1% | 
CC1=NN(c2nc(-c3ccc(Cl)cc3)c(C#N)c(N3CCOCC3)n2)C(=O)C1 | < 1% | 1% | < 1% | < 1% | 24.5% | < 1% | 26.4% | < 1% | < 1% | 14.1% | < 1% | 10.3% | 33.9% | 49.8% | 
COc1cc(/C=N/Nc2nc(-c3ccc(Cl)cc3)c(C#N)c(N3CCOCC3)n2)cc(OC)c1OC | 32.2% | < 35.5% | 65.9% | 32.1% | 70% | 41.4% | 36.7% | 45.7% | 46.6% | 58.1% | 51.2% | 48% | 45.7% | 25.9% | 350 nM
N#Cc1c(-c2ccc(Cl)cc2)nc(N/N=C/c2cccc([N+](=O)[O-])c2)nc1N1CCOCC1 | 13.1% | < 25.6% | 36.6% | 26.1% | 26% | 27.2% | 21.3% | 35.8% | 12.5% | 25.3% | 33.6% | 23% | 27.6% | 11.2% | 
CSc1nc(O)c(C#N)c(-c2ccc(Cl)cc2)n1 | < 1% | 11% | < 1% | < 1% | < 1% | < 1% | < 1% | < 1% | < 1% | < 1% | < 1% | < 1% | < 1% | < 1% | 
N#Cc1c(-c2ccc(Cl)cc2)nc(N/N=C/c2ccc[nH]2)nc1N1CCOCC1 | 15.8% | < 29.3% | 82.6% | 21.8% | 12.2% | 45.6% | 17.5% | 53.4% | 14.9% | 79.2% | 55.8% | 21.1% | 83.1% | 54.4% | 770 nM
N#Cc1c(-c2ccc(Cl)cc2)nc(NN)nc1N1CCOCC1 | < 1% | 1% | < 1% | < 1% | < 1% | < 1% | < 1% | < 1% | < 1% | < 1% | < 1% | < 1% | < 1% | < 1% | 
N#Cc1c(-c2ccc(Cl)cc2)[nH]c(=S)[nH]c1=O | < 1% | < 1% | < 1% | < 1% | < 1% | < 1% | < 1% | < 1% | < 1% | < 1% | < 1% | < 1% | < 1% | < 1% | 
N#Cc1c(-c2ccc(Cl)cc2)nc(NN2C(=O)CCC2=O)nc1N1CCOCC1 | < 1% | 1% | < 1% | < 1% | < 1% | < 1% | < 1% | < 1% | < 1% | < 1% | < 1% | < 1% | < 1% | < 1% | 
N#Cc1c(-c2ccc(Cl)cc2)nc(N/N=C/c2cccc(F)c2)nc1N1CCOCC1 | < 1% | < 12.4% | 25.9% | < 1% | 11.8% | < 1% | 10.2% | 14.9% | < 1% | 19.6% | 15% | 21.3% | < 1% | < 1% | 
